# Reference: ChEMBL document CHEMBL1127635, “Thiopyrano[2,3,4-cd]indoles as 5-lipoxygenase inhibitors: synthesis, biological profile, and resolution of 2-[2-[1-(4-chlorobenzyl)-4-methyl-6-[(5-phenylpyridin-2-yl)methoxy]-4,5 -dihydro-1H-thiopyrano[2,3,4-cd]indol-2-yl]ethoxy]butanoic acid” (J Med Chem, 1994)
# Key:
# [1] = target: T1, Polyunsaturated fatty acid 5-lipoxygenase (Homo sapiens, UniProt P09917); test: In vitro inhibition of human 5-Lipoxygenase.
# T1 sequence (P09917 whole entry): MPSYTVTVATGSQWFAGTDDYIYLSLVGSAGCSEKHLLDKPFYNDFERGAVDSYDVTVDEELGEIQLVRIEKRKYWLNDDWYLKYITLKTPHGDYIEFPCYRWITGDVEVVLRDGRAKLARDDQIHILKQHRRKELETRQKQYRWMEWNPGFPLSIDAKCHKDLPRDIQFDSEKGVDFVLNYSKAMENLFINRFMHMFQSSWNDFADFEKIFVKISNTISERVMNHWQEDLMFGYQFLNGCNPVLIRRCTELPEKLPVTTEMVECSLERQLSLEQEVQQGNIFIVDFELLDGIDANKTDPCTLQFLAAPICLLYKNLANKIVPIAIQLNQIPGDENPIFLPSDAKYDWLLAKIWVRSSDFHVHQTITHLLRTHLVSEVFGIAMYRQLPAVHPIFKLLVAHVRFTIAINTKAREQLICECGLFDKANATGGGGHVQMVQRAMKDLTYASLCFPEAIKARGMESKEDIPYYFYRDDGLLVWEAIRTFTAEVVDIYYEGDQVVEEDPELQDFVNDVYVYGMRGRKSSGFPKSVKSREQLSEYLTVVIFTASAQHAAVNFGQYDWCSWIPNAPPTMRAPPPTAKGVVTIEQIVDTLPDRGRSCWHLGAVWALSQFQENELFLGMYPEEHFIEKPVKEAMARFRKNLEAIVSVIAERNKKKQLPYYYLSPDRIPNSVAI
# Procedure, shortened: (§1)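 Spectrophotometric assay following 5-H(P)ETE production by the 100000g supernatant (S100) fraction of insect cells overexpressing human 5-LO.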
# [2] = Cmax value in rat plasma when administered 20 mg/kg perorally; assay type: ADME, organism-based; design: dose 20 mg/kg, route oral; details: po
# Procedure, shortened: (§2)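 Rat plasma profiles after dosing the sodium salts either orally at 20 mg/kg in 1% methocel or iv at 5 mg/kg in PEG 200. Bioavailability is calculated as AUCpo/4 × AUCiv.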
# [3] = Bioavailability in rat (dose 5 mg/kg i.v.); assay type: ADME, organism-based; details: in vivo, iv; procedure, shortened: as §2
# [4] = Tmax value in rat plasma when administered 20 mg/kg perorally; assay type: ADME, organism-based; design: dose 20 mg/kg, route oral; details: po; procedure, shortened: as §2
# [5] = species on record: Homo sapiens; test: Effect on production of LTB4 in human polymorphonuclear leukocytes; assay type: functional
# Procedure, shortened: (§3)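 LTB4 biosynthesis measured in human polymorphonuclear leukocytes activated with Ca2+ ionophore.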
# [6] = tested on: Rattus norvegicus; test: Tested for percentage inhibition of dyspnea (0.5 mg/kg po using methocel) by in vivo in hyperactive rat after 2 hours pretreatment; assay type: functional
# Procedure, shortened: (§4)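 Inbred hyperreactive rats pretreated with methysergide 3 mg/kg iv. Drug given at 0.5 mg/kg po in methocel before ovalbumin challenge. Read-out is % inhibition of dyspnea duration versus litter-mate-matched vehicle controls, n = 6.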
# [7] = tested on: Rattus norvegicus; test: Tested for percentage inhibition of dyspnea (0.5 mg/kg po using methocel) by in vivo in hyperactive rat after 4 hours pretreatment; assay type: functional; procedure, shortened: as §4
# [8] = species on record: Homo sapiens; test: (§5) Effect on production of LTB4 in human polymorphonuclear (HPMN) leukocytes; assay type: functional; procedure, shortened: as §3
# [9] = target: T1, Polyunsaturated fatty acid 5-lipoxygenase; test: Tested against 5-lipoxygenase; procedure, shortened: as §1
# [10] = species on record: Rattus norvegicus; test: Tested for effective inhibition of LTB4 with an 8 hr pretreatment; assay type: functional
# [11] = species on record: Homo sapiens; test: Effect on production of LTB4 in human whole blood; assay type: functional
# Procedure, shortened: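 Human whole blood activated with ionophore A23187; inhibition of LTB4 biosynthesis assessed.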
# [12] = tested on: Rattus norvegicus; test: In vivo inhibition of LBT4 in a rat pleurisy model with a 6 h pretreatment time; assay type: functional
# Procedure, shortened: (§6)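 Male Sprague-Dawley rats given 0.4 mL of 0.5% carrageenan in saline intrapleurally 16 h before drug. Drug doses ranged from 3 to 0.3 mg/kg. Intrapleural calcium ionophore challenge 6 h after dosing. LTB4 in pleural exudate measured 1 h later; ED50 derived, n = 6/group.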
# [13] = Inhibition of Ascaris antigen induced bronchoconstriction in the conscious squirrel monkey at 0.1 mg/kg dose (Change in airway resistance); assay type: functional
# Procedure, shortened: (§7)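 Allergic conscious squirrel monkeys pretreated with drug for 4 h, then challenged with aerosolized Ascaris antigen (1:25 dilution). Airway resistance (RL) increase and dynamic compliance (Cdyn) decrease recorded; % inhibition versus control, mean ± SEM.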
# [14] = Inhibition of Ascaris antigen induced bronchoconstriction in the conscious squirrel monkey at 0.3 mg/kg dose (Change in airway resistance); assay type: functional; procedure, shortened: as §7
# [15] = Tested for inhibition of Ascaris antigen induced bronchoconstriction in the conscious squirrel monkey at 0.1 mg/kg dose (changes in dynamic compliance); assay type: functional; procedure, shortened: as §7
# [16] = Tested for inhibition of Ascaris antigen induced bronchoconstriction in the conscious squirrel monkey at 0.3 mg/kg dose (changes in dynamic compliance); assay type: functional; procedure, shortened: as §7
# [17] = species on record: Homo sapiens; test: as §5
# [18] = tested on: Rattus norvegicus; test: In vivo inhibition of LTB4 biosynthesis in a rat pleurisy model with an 6 hr pretreatment time; assay type: functional; procedure, shortened: as §6
# [19] = Tested for inhibition of Ascaris antigen induced bronchoconstriction in the conscious squirrel monkey at 0.3 mg/kg dose (changes in the airway resistance(); assay type: functional; procedure, shortened: as §7
smiles,measurement,setting,value
CC1Cc2c(OCc3ccc(-c4ccccc4)cn3)ccc3c2c(c(CCOC(C)C(=O)O)n3Cc2ccc(Cl)cc2)S1 (stereo not given),IC50,[1],20 nM
same,Cmax,[2],3.8 µM
same,bioavailability,[3],35%
same,Tmax,[4],2 h
same,IC50,[5]; Homo sapiens,5 nM
same,Inhibition,[6],53%
same,Inhibition,[7],2%
CC1Cc2c(OCc3ccc(-c4ccccc4)cn3)ccc3c2c(c(CCOCCC(=O)O)n3Cc2ccc(Cl)cc2)S1 (stereo not given),IC50,[1],105 nM
same,IC50,[5]; Homo sapiens,11 nM
CC1Cc2c(OCc3ccc(-c4ccccc4)cn3)ccc3c2c(c(CCOCC(=O)O)n3Cc2ccc(Cl)cc2)S1 (stereo not given),IC50,[5]; Homo sapiens,31 nM
CC[C@H](CSCc1c2c3c(c(OCc4ccc(-c5ccccc5)cn4)ccc3n1Cc1ccc(Cl)cc1)CC(C)S2)C(=O)O (stereo not given in full),IC50,[1],120 nM
same,IC50,[5]; Homo sapiens,12 nM
CCC(OCCc1c2c3c(c(OCc4ccc(-c5ccccc5)cn4)ccc3n1Cc1ccc(Cl)cc1)CC(C)S2)C(=O)NS(C)(=O)=O (stereo not given),IC50,[1],20 nM
same,Cmax,[2],4 µM
same,bioavailability,[3],72%
same,Tmax,[4],4 h
same,IC50,[5]; Homo sapiens,6.5 nM
CC1Cc2c(OCc3ccc(-c4ccccc4)cn3)ccc3c2c(c(COCC(=O)O)n3Cc2ccc(Cl)cc2)S1 (stereo not given),IC50,[5]; Homo sapiens,17 nM
CC1Cc2c(OCc3ccc(-c4ccccc4)cn3)ccc3c2c(c(CCOC(C)c2nnn[nH]2)n3Cc2ccc(Cl)cc2)S1 (stereo not given),IC50,[8],10 nM
same,IC50,[9],60 nM
CC(CC(=O)O)SCc1c2c3c(c(OCc4ccc(-c5ccccc5)cn4)ccc3n1Cc1ccc(Cl)cc1)CC(C)S2 (stereo not given),IC50,[1],70 nM
same,IC50,[5]; Homo sapiens,50 nM
CC1Cc2c(OCc3ccc(-c4ccccc4)cn3)ccc3c2c(c(CCSC(C)C(=O)O)n3Cc2ccc(Cl)cc2)S1 (stereo not given),IC50,[5]; Homo sapiens,17 nM
CCC(CSCc1c2c3c(c(OCc4ccc(-c5ccccc5)cn4)ccc3n1Cc1ccc(Cl)cc1)CC(C)S2)C(=O)O (stereo not given),IC50,[5]; Homo sapiens,6 nM
CC1Cc2c(OCc3ccc(-c4ccccc4)cn3)ccc3c2c(c(CCNC(C)C(=O)O)n3Cc2ccc(Cl)cc2)S1 (stereo not given),IC50,[1],4000 nM
same,IC50,[5]; Homo sapiens,1100 nM
CC1Cc2c(OCc3ccc(-c4ccccc4)cn3)ccc3c2c(c(CC(=O)N(C)C(C)C(=O)O)n3Cc2ccc(Cl)cc2)S1 (stereo not given),IC50,[1],300 nM
same,IC50,[5]; Homo sapiens,200 nM
CC(=O)N(CCc1c2c3c(c(OCc4ccc(-c5ccccc5)cn4)ccc3n1Cc1ccc(Cl)cc1)CC(C)S2)C(C)C(=O)O (stereo not given),IC50,[1],900 nM
same,IC50,[5]; Homo sapiens,113 nM
CC1Cc2c(OCc3ccc(-c4ccccc4)cn3)ccc3c2c(c(CC(C)(C)Cc2nnn[nH]2)n3Cc2ccc(Cl)cc2)S1 (stereo not given),ED50,[10],1.9 mg/kg
same,IC50,[8],8 nM
CC1Cc2c(OCc3ccc(-c4ccccc4)cn3)ccc3c2c(c(CSCC(C)C(=O)O)n3Cc2ccc(Cl)cc2)S1 (stereo not given),IC50,[5]; Homo sapiens,20 nM
CC1Cc2c(OCc3ccc(-c4ccccc4)cn3)ccc3c2c(c(CCOC(C)C(=O)NS(C)(=O)=O)n3Cc2ccc(Cl)cc2)S1 (stereo not given),IC50,[1],22 nM
same,IC50,[5]; Homo sapiens,4.5 nM
CC1Cc2c(OCc3ccc(-c4ccccc4)cn3)ccc3c2c(c(CCOC(C)(C)C(=O)O)n3Cc2ccc(Cl)cc2)S1 (stereo not given),IC50,[1],50 nM
same,IC50,[5]; Homo sapiens,7 nM
CC1Cc2c(OCc3ccc(-c4ccccc4)cn3)ccc3c2c(c(COCCC(=O)O)n3Cc2ccc(Cl)cc2)S1 (stereo not given),IC50,[1],250 nM
same,IC50,[5]; Homo sapiens,65 nM
CC[C@@H](CSCc1c2c3c(c(OCc4ccc(-c5ccccc5)cn4)ccc3n1Cc1ccc(Cl)cc1)CC(C)S2)C(=O)O (stereo not given in full),IC50,[1],40 nM
same,IC50,[5]; Homo sapiens,7 nM
CC1Cc2c(OCc3ccc(-c4ccccc4)cn3)ccc3c2c(c(CSCC(=O)O)n3Cc2ccc(Cl)cc2)S1 (stereo not given),IC50,[5]; Homo sapiens,15 nM
CC1Cc2c(OCc3ccc(-c4ccccc4)cn3)ccc3c2c(c(CSCCC(=O)O)n3Cc2ccc(Cl)cc2)S1 (stereo not given),IC50,[1],55 nM
same,IC50,[5]; Homo sapiens,10 nM
CCC(OCCc1c2c3c(c(OCc4ccc(-c5ccccc5)cn4)ccc3n1Cc1ccc(Cl)cc1)CC(C)S2)C(=O)O (stereo in doubt; 14d),IC50,[1],22 nM
same,Cmax,[2],5.5 µM
same,bioavailability,[3],88%
same,Tmax,[4],6 h
same,IC50,[11],3800 nM
same,IC50,[5],7 nM
same,ED50,[12],0.65 mg/kg
same,Inhibition,[6],55%
same,Inhibition,[7],51%
same,inhibition in vivo at 0.1 mg/kg,[13],89%
same,inhibition in vivo at 0.3 mg/kg,[14],100%
same,inhibition in vivo at 0.1 mg/kg,[15],68%
same,inhibition in vivo at 0.3 mg/kg,[16],100%
CCC(OCCc1c2c3c(c(OCc4ccc(-c5ccccc5)cn4)ccc3n1Cc1ccc(Cl)cc1)CC(C)S2)C(=O)O (stereo in doubt; 14e),IC50,[1],13 nM
same,IC50,[11],1800 nM
same,IC50,[5],3.5 nM
CCC(OCCc1c2c3c(c(OCc4ccc(-c5ccccc5)cn4)ccc3n1Cc1ccc(Cl)cc1)CC(C)S2)C(=O)O (stereo in doubt; 14f),IC50,[1],150 nM
same,IC50,[11],16000 nM
same,IC50,[5],10 nM
CCC(OCCc1c2c3c(c(OCc4ccc(-c5ccccc5)cn4)ccc3n1Cc1ccc(Cl)cc1)CC(C)S2)C(=O)O (stereo in doubt; 14g),IC50,[1],8 nM
same,IC50,[11],1000 nM
same,IC50,[5],4 nM
CCC(OCCc1c2c3c(c(OCc4ccc(-c5ccccc5)cn4)ccc3n1Cc1ccc(Cl)cc1)CC(C)S2)C(=O)O (stereo in doubt; 14h),IC50,[1],80 nM
same,IC50,[11],4800 nM
same,IC50,[5],17 nM
CC(C)(C)Sc1c(CC(C)(C)C(=O)O)n(Cc2ccc(Cl)cc2)c2ccc(OCc3ccc4ccccc4n3)cc12 [QUIFLAPON],IC50,[17],3 nM
same,ED50,[18],0.16 mg/kg
same,inhibition in vivo at 0.3 mg/kg,[16],46%
same,inhibition in vivo at 0.3 mg/kg,[19],44%
CC(c1cc2ccccc2s1)N(O)C(N)=O (stereo not given) [ZILEUTON],IC50,"[11]; Homo sapiens, Blood",2000 nM
same,IC50,[8],1060 nM
